Source: ChEMBL document CHEMBL4371094, “Secondary Metabolites from the Fungus Dictyosporium sp. and Their MALT1 Inhibitory Activities” (J Nat Prod, 2019)
Activity calls are given as the source filed them. No cut-off for these calls is given here.

Columns and labels:
[1] = biological target: T1, Mucosa-associated lymphoid tissue lymphoma translocation protein 1 (Homo sapiens) (UniProt Q9UDY8); assay: Inhibition of full-length human GST-tagged MALT1 isoform A (824 residues) expressed in Escherichia coli at 100 uM using Ac-LRSR-MCA as substrate after 1 hr by fluorescence assay
T1 sequence (whole entry): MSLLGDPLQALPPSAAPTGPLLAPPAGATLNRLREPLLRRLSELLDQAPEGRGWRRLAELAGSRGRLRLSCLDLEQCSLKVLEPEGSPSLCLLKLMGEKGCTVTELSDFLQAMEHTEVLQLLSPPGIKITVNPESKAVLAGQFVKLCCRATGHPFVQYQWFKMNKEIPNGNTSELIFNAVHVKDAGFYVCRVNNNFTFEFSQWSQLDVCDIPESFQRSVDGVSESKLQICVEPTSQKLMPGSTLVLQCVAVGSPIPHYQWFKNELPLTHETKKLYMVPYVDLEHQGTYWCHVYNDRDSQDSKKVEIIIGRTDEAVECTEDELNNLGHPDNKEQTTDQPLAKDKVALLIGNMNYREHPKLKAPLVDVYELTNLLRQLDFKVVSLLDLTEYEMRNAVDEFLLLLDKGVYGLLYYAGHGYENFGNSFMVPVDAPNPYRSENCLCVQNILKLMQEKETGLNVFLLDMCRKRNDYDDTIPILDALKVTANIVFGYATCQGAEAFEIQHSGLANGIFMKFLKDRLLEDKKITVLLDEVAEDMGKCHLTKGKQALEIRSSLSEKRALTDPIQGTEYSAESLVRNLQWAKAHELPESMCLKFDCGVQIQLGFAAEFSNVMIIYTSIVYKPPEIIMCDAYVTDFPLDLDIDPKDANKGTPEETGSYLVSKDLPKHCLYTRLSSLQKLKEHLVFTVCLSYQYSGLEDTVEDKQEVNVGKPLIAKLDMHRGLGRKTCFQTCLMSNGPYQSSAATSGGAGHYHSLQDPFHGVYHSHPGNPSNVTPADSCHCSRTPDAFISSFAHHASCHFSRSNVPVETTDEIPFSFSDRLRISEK

[2] = biological target: T2, Mucosa-associated lymphoid tissue lymphoma translocation protein 1 (Homo sapiens, UniProt Q9UDY8); assay: Inhibition of full-length human GST-tagged MALT1 isoform A (824 residues) expressed in Escherichia coli using Ac-LRSR-MCA as substrate after 1 hr by fluorescence assay
T2 sequence (Q9UDY8 whole entry): T1 sequence (whole entry)
Method in brief: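 Recombinant MALT1-GST, 25 nM final, in buffer of 50 mM Tris HCl pH 7.5, 0.05% CHAPS, 1 mM DTT, 0.1 mM EGTA, 0.8 M sodium citrate. Started by adding 150 μM Ac-LRSR-MCA with compound (0−250 μM). 37 °C for 1 h, quenched with equal volume 0.2% SDS, AMC fluorescence read at ex 342/em 441 nm in quadruplicate. Prequenched background subtracted, normalized to vehicle control.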

[3] = biological target: T1, Mucosa-associated lymphoid tissue lymphoma translocation protein 1 (Homo sapiens); assay: Inhibition of full-length human GST-tagged MALT1 isoform A (824 residues) expressed in Escherichia coli at >100 uM in presence of AMC after 1 hr by fluorescence assay

Structure (SMILES) | inhibition [1] | IC50 [2] | inhibition [3]
CCc1c(OC)cc2c(c1O)C(=O)CC[C@@]21C[C@@H](O)C(=O)O1 | inactive | – | –
CCc1c(OC)cc2c(c1O)C(=O)CC[C@@H]2O | inactive | – | –
Cc1cc(CO)c2c(=O)c3c(O)cccc3oc2c1 | inactive | – | –
COc1c(C)cc(O)c2c1[C@H](O)[C@]1(C(=O)C(CC=C(C)C)=CC[C@H]1O)C2=O | inactive | – | –
COC(=O)c1cc(O)cc2oc3cc(C)cc(O)c3c(=O)c12 | inactive | – | –
COC(=O)C1=CC=COc2oc3cc(C)cc(O)c3c(=O)c21 | – | 50.9 µM | Active
COC(=O)c1cccc2oc3cc(C)cc(O)c3c(=O)c12 | inactive | – | –
CC(C)[C@H](NC(=O)OCc1ccccc1)C(=O)N[C@@H](CCCNC(=N)N)C(=O)N1CCC[C@H]1C(=O)N[C@@H](CCCNC(=N)N)C(=O)CF | – | 0.016 µM | –
COC(=O)C1=CC(C)=COc2oc3cccc(O)c3c(=O)c21 | – | 32.1 µM | Active
COC(=O)c1cc(C)c(O)c2oc3cccc(O)c3c(=O)c12 | inactive | – | –
Cc1cc([C@@H]2C[C@H](O)C(=O)O2)c2c(=O)c3c(O)cccc3oc2c1 | inactive | – | –
COc1cc2c(c(O)c1[C@H](C)O)C(=O)CC[C@@H]2O | inactive | – | –
